From ChEMBL document CHEMBL3792290, “Part 1: Notch-sparing γ-secretase inhibitors: The identification of novel naphthyl and benzofuranyl amide analogs” (Bioorg Med Chem Lett, 2016)
Values after ≈ are worked out from the molar mass of the structure shown. Each block holds one molecule with its values, some of them ahead of it.

Tests used:
[1] = target: T1, Gamma-secretase (Homo sapiens) (UniProt Q96BI3+Q9NZ42+Q8WW43+P49768+Q92542+P49810); assay: Inhibition of purified human gamma-secretase expressed in CHO cells assessed as suppression of amyloid beta 40 production at 100 uM using C100-Flag as substrate incubated for 4 hrs by ELISA relative to DMSO control
[2] = Inhibition of human gamma-secretase expressed in CHO cells assessed as effect on Notch1 processing at 100 uM using N100-Flag as substrate incubated for 4 hrs by Western blot analysis relative to DMSO control; type: cell-based
How it was run: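 Purified human γ-secretase from CHO cells stably overexpressing all four components; E. coli-expressed purified C100-Flag (APP) or N100-Flag (Notch) substrate; compounds at 100 μM final in 0.2% CHAPSO/HEPES pH 7.0 with 0.08% phosphatidylcholine, 0.02% phosphatidylethanolamine, DMSO <1% final; 37°C, 4 h; stopped with 0.5% SDS; Aβ40 by ELISA or Notch1 processing by Western blot, versus DMSO control.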

[3] = target: Gamma-secretase; assay: Inhibition of gamma-secretase (unknown origin) assessed as suppression of amyloid beta 42 production by cell-based assay; parameters: species or system Homo sapiens
[4] = target: Gamma-secretase; assay: Inhibition of human gamma-secretase expressed in CHO cells assessed as suppression of amyloid beta 40 production using C100-Flag as substrate incubated for 4 hrs by ELISA relative to DMSO control; type: cell-based
How it was run: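 Enzyme from CHO cells stably overexpressing all four γ-secretase components, purified; C100-Flag substrate expressed in E. coli; reaction in 0.2% CHAPSO/HEPES pH 7.0 containing 0.08% phosphatidylcholine and 0.02% phosphatidylethanolamine, final DMSO <1%; incubated 37°C for 4 h, quenched with SDS (0.5% final); Aβ40 quantified by specific ELISA as percent of DMSO control.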

[5] = target: Gamma-secretase; assay: Inhibition of human gamma-secretase expressed in CHO cells assessed as suppression of amyloid beta 42 production using C100-Flag as substrate incubated for 4 hrs by ELISA; type: cell-based
[6] = Protein binding in human plasma; type: ADME, cell-free; settings: read-out: PPB (converted)
[7] = Lipophilicity, logD of the compound; type: physicochemical; settings: octanol/water
[8] = Metabolic stability in rat liver microsomes assessed as parent compound remaining after 60 mins; type: ADME; settings: read-out: Stability
[9] = target: T1, Gamma-secretase (Homo sapiens); assay: Inhibition of gamma-secretase (unknown origin) assessed as suppression of amyloid beta 42 production at 100 uM by cell-based assay
[10] = Permeability of compound from apical to basolateral side; type: ADME; settings: not told; read-out: permeability
[11] = Metabolic stability in human liver microsomes assessed as parent compound remaining after 60 mins; type: ADME; settings: read-out: Stability
[12] = Solubility of compound in PBS buffer at pH 7.4; type: physicochemical
[13] = Inhibition of gamma-secretase (unknown origin) assessed as suppression of Notch1 processing by cell-based assay; settings: Homo sapiens
[14] = target: Gamma-secretase; assay: Inhibition of gamma-secretase (unknown origin) assessed as suppression of amyloid beta 40 production by cell-based assay; parameters: species or system Homo sapiens

- inhibition [1]: 0%
SMILES: CC(C)N(Cc1ccccc1)C(=O)c1cn(C)c2ccccc12

- IC50 [3]: 135000 nM
- inhibition (INH) [2]: Not Active
- inhibition [1]: 58%
SMILES: CC(C)N(Cc1ccc(Cl)c(Cl)c1)C(=O)c1ccc2ccccc2c1

- inhibition [1]: 0%
SMILES: O=C(NCc1ccccc1)c1ccc2ccccc2c1

- inhibition (INH) [2]: Active
- inhibition [1]: 50%
SMILES: CC(C)N(Cc1ccccc1)C(=O)c1cnc2ccccc2c1

- inhibition (INH) [2]: Not Active
- inhibition [1]: 34%
SMILES: CC(C)N(Cc1ccc(F)c(F)c1)C(=O)c1ccc2ccccc2c1

- inhibition (INH) [2]: Not Active
- inhibition [1]: 19%
SMILES: COc1cccc(CN(C(=O)c2ccc3ccccc3c2)C(C)C)c1

- inhibition [1]: 14%
SMILES: CC(C)N(Cc1ccccc1)C(=O)c1ccc2occc2c1

- inhibition (INH) [2]: Not Active
- inhibition [1]: 52%
SMILES: CC(C)(C)N(Cc1ccccc1)C(=O)c1ccc2ccccc2c1

- inhibition (INH) [2]: Active
- inhibition [1]: 50%
SMILES: CC(C)N(Cc1ccccc1)C(=O)c1cccc(Oc2ccccc2)c1

- inhibition [1]: 10%
SMILES: CC(C)N(Cc1ccccc1)C(=O)c1ccccc1

- inhibition (INH) [2]: Not Active
- inhibition [1]: 40%
SMILES: CC(C)N(Cc1ccccc1)C(=O)c1cc2ccccc2o1

- inhibition (INH) [2]: Active
- inhibition [1]: 38%
SMILES: CC(C)N(Cc1ccc(N2CCCCC2)cc1)C(=O)c1ccc2ccccc2c1

- inhibition [1]: 31%
SMILES: CC(C)N(Cc1cccc(C#N)c1)C(=O)c1ccc2ccccc2c1

- inhibition [1]: 27%
SMILES: CC(C)N(Cc1ccccc1)C(=O)c1ccc(-c2ccccc2)cc1

- inhibition (INH) [2]: Active
- inhibition [1]: 47%
SMILES: COc1ccc(CN(C(=O)c2ccc3ccccc3c2)C(C)C)cc1

- inhibition [1]: 21%
SMILES: CC(C)N(Cc1cc(F)cc(F)c1)C(=O)c1ccc2ccccc2c1

- inhibition (INH) [2]: Not Active
- inhibition [1]: 37%
SMILES: O=C(c1ccc2ccccc2c1)N(Cc1ccccc1)C1CC1

- inhibition [1]: 15%
SMILES: CN(Cc1ccccc1)C(=O)c1ccc2ccccc2c1

- inhibition [1]: 31%
SMILES: CC(C)N(Cc1ccc(C#N)cc1)C(=O)c1ccc2ccccc2c1

- fraction unbound [6]: 0.043
- logD [7]: 4.2
- inhibition (INH) [2]: Not Active
- remaining at 1 h [8]: 1%
- inhibition [9]: 81%
- Papp A→B [10]: 39.6 ×10⁻⁶ cm/s
- remaining at 1 h [11]: 28%
- solubility [12]: 63 µM (≈ 19.1 µg/mL)
- inhibition [1]: 58%
SMILES: CC(C)N(Cc1ccccc1)C(=O)c1ccc2ccccc2c1

- IC50 [3]: 96000 nM
- inhibition (INH) [2]: Not Active
- inhibition [1]: 67%
SMILES: CC(C)N(Cc1ccccc1)C(=O)c1ccc2ccccc2c1O

The remaining lines, values behind:

SMILES: CC(C)N(Cc1ccccc1)C(=O)c1cnc2cc(Cl)ccc2c1O
- inhibition (INH) [2]: Not Active
- inhibition [1]: 33%

SMILES: COc1cccc2cc(C(=O)N(Cc3ccc(F)c(Cl)c3)C(C)C)oc12
- inhibition (INH) [2]: Not Active
- inhibition [1]: 49%

SMILES: Cc1c(C(=O)N(Cc2ccc(Cl)c(Cl)c2)C(C)C)oc2ccccc12
- inhibition [1]: 0%

SMILES: COc1ccc(CN(C(=O)c2ccc3ccccc3c2O)C(C)C)cc1
- IC50 [3]: 95000 nM
- inhibition (INH) [2]: Not Active
- inhibition [1]: 33%

SMILES: COc1cccc2cc(C(=O)N(Cc3ccc(Cl)c(F)c3)C(C)C)oc12
- inhibition (INH) [2]: Not Active
- inhibition [1]: 23%

SMILES: COC(=O)c1ccc(CN(c2cc(F)ccc2F)S(=O)(=O)c2ccc(F)cc2)cc1
- IC50 [4]: 580 nM

SMILES: O=S(=O)(c1ccc(F)cc1)N(Cc1ccccc1OC1CCOCC1)c1cc(F)ccc1F
- IC50 [4]: 360 nM
- IC50 [3]: 620 nM
- IC50 [5]: 400 nM

SMILES: CC(C)N(Cc1ccc(F)c(F)c1)C(=O)c1ccc2ccccc2c1O
- inhibition (INH) [2]: Not Active
- inhibition [1]: 49%

SMILES: COc1cc(CN(C(=O)c2ccc3ccccc3c2)C(C)C)cc(OC)c1
- inhibition (INH) [2]: Not Active
- inhibition [1]: 35%

SMILES: CC(C)N(Cc1cc(F)cc(F)c1)C(=O)c1ccc2ccccc2c1O
- inhibition [1]: 27%

SMILES: CCOc1cccc2cc(C(=O)N(Cc3ccc(Cl)c(Cl)c3)C(C)C)oc12
- inhibition (INH) [2]: Not Active
- inhibition [1]: 58%

SMILES: CC(C)N(Cc1ccc(Cl)c(Cl)c1)C(=O)c1ccc2ccccc2c1O
- IC50 [3]: 85000 nM
- inhibition (INH) [2]: Not Active
- inhibition [1]: 41%

SMILES: CC(C)N(Cc1ccccc1)C(=O)c1ccc(C(C)(C)C)cc1
- inhibition (INH) [2]: Active
- inhibition [1]: 85%

SMILES: CC(C)N(Cc1ccc(Cl)c(Cl)c1)C(=O)c1cc2ccccc2o1
- inhibition (INH) [2]: Not Active
- inhibition [1]: 51%

SMILES: COc1cccc2cc(C(=O)N(Cc3ccc(Cl)c(Cl)c3)C(C)C)oc12
- inhibition (INH) [2]: Not Active
- inhibition [9]: 81%
- inhibition [1]: 75%

SMILES: CCC(CC)N(Cc1ccc(C(=O)O)cc1)S(=O)(=O)c1ccc(Cl)cc1
- IC50 [3]: 130 nM
- IC50 [13]: 10000 nM
- IC50 [14]: 120 nM
